Reference: ChEMBL document CHEMBL1221296, “New synthetic flavone derivatives induce apoptosis of hepatocarcinoma cells” (Bioorg Med Chem, 2010)
Calls of active or inactive are those of the source. The rule behind the calls is not given here.

Assays:
HepG2 [1] = assay: Cytotoxicity against human HepG2 cells by MTT assay; type: functional, cell-based
Outline: (§1)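 Cells grown in DMEM with 10% FBS, penicillin and streptomycin at 37 °C under 5% CO₂. Seeded at 5 × 10³ per 100 µl per well and exposed to compound at 0.5–50 µM for 72 h. MTT (5 mg/ml) added for 5 h, formazan dissolved in DMSO, absorbance read at 490 nm. IC₅₀ is the concentration giving 50% growth inhibition; means of three independent determinations.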

HepG2 [2] = assay: Cell cycle arrest in human HepG2 cells assessed as accumulation at subG0 phase at 10 uM after 36 hrs by FACSan flow cytometry; type: functional
Outline: (§2)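 Cells were treated for 36 h, then washed twice in ice-cold PBS and fixed overnight in 70% ethanol at 4 °C. They were resuspended at 5 × 10⁵/ml in propidium iodide (50 µg/ml in 0.1% sodium citrate, 0.03% v/v Nonidet P-40) and held 30 min on ice. DNA-content histograms were read by FACScan flow cytometry, with sub-G₀ scored as apoptotic.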

[3] = Growth inhibition of human CNE1 cells after 72 hrs by MTT assay; type: functional, cell-based; settings: CNE; outline: as §1
HepG2 [4] = assay: Induction of apoptosis in human HepG2 cells assessed as increase in […] mRNA expression after 26 hrs by RT-PCR; type: functional, cell-based
Outline: (§3)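 HepG-2 cells treated at 0, 5, 10, 25 and 50 µM for 26 h. cDNA made from 1 µg total RNA and amplified for Bcl-2 and Bax over 30 cycles (98 °C 15 s, 57 °C 10 s, 72 °C 35 s), with GAPDH as control. Results expressed as fold change relative to control.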

HepG2 [5] = assay: Induction of apoptosis in human HepG2 cells assessed as caspase 9 activation at 50 uM after 2 to 24 hrs; type: functional, cell-based
Outline: (§4)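 HepG-2 cells were treated for 0, 2, 4, 8, 14 and 24 h. Lysates were made on ice and cleared at 20,000g, 4 °C, and protein was measured by Bradford. 0.1 mg protein was incubated 2 h at 37 °C with Ac-DEVD-pNA (caspase-3), Ac-IETD-pNA (caspase-8) or Ac-LEHD-pNA (caspase-9), and pNA release was read at 405 nm.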

HepG2 [6] = assay: Induction of apoptosis in human HepG2 cells assessed as DNA fragmentation at 10 uM after 36 hrs by agarose gel electrophoresis; type: functional, cell-based
Outline: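 HepG-2 cells (1 × 10⁶) exposed to 0, 5, 10, 25 and 50 µM for 36 h, then trypsinized and lysed in 10 mM Tris–HCl pH 7.4, 10 mM EDTA, 0.5% Triton X-100 and proteinase K (200 µg/ml). DNA isolated by organic extraction, run on 2% agarose and stained with ethidium bromide to detect laddering.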

HepG2 [7] = assay: Cell cycle arrest in human HepG2 cells assessed as accumulation at S phase at 10 uM after 36 hrs by FACSan flow cytometry; type: functional; outline: as §2
HepG2 [8] = assay: Induction of apoptosis in human HepG2 cells assessed as caspase 8 activation at 50 uM after 2 to 24 hrs; type: functional, cell-based; outline: as §4
HepG2 [9] = assay: Induction of apoptosis in human HepG2 cells assessed as decrease in Bcl2 mRNA expression after 26 hrs by RT-PCR; type: functional, cell-based; outline: as §3
HepG2 [10] = assay: Cell cycle arrest in human HepG2 cells assessed as accumulation at S phase at 25 uM after 36 hrs by FACSan flow cytometry; type: functional; outline: as §2
HepG2 [11] = assay: Induction of apoptosis in human HepG2 cells assessed as caspase 3 activation at 50 uM after 2 to 24 hrs; type: functional, cell-based; outline: as §4
HepG2 [12] = assay: Cell cycle arrest in human HepG2 cells assessed as accumulation at G2 phase at 50 uM after 36 hrs by FACSan flow cytometry; type: functional; outline: as §2
HepG2 [13] = assay: Cell cycle arrest in human HepG2 cells assessed as accumulation at G1 phase at 5 uM after 36 hrs by FACSan flow cytometry; type: functional; outline: as §2
MCF7 = assay: Growth inhibition of human MCF7 cells after 72 hrs by MTT assay; type: functional, cell-based; settings: MCF7, 72 h; outline: as §1
HepG2 [14] = assay: Cell cycle arrest in human HepG2 cells assessed as accumulation at G2 phase at 10 uM after 36 hrs by FACSan flow cytometry; type: functional; outline: as §2
HepG2 [15] = assay: Cell cycle arrest in human HepG2 cells assessed as accumulation at subG0 phase at 50 uM after 36 hrs by FACSan flow cytometry; type: functional; outline: as §2
HepG2 [16] = assay: Cell cycle arrest in human HepG2 cells assessed as accumulation at subG0 phase at 25 uM after 36 hrs by FACSan flow cytometry; type: functional; outline: as §2
[17] = Growth inhibition of human CNE2 cells after 72 hrs by MTT assay; type: functional, cell-based; settings: CNE-2, 72 h; outline: as §1
HepG2 [18] = assay: Cell cycle arrest in human HepG2 cells assessed as accumulation at G2 phase at 5 uM after 36 hrs by FACSan flow cytometry; type: functional; outline: as §2
HepG2 [19] = assay: Cell cycle arrest in human HepG2 cells assessed as accumulation at G2 phase at 25 uM after 36 hrs by FACSan flow cytometry; type: functional; outline: as §2
HepG2 [20] = assay: Cell cycle arrest in human HepG2 cells assessed as accumulation at G1 phase at 10 uM after 36 hrs by FACSan flow cytometry; type: functional; outline: as §2
HepG2 [21] = assay: Induction of apoptosis in human HepG2 cells assessed as change in cellular morphology at 10 uM after 36 hrs […]; type: functional, cell-based
HepG2 [22] = assay: Cell cycle arrest in human HepG2 cells assessed as accumulation at S phase at 50 uM after 36 hrs by FACSan flow cytometry; type: functional; outline: as §2
HepG2 [23] = assay: Cell cycle arrest in human HepG2 cells assessed as accumulation at G1 phase at 50 uM after 36 hrs by FACSan flow cytometry; type: functional; outline: as §2
HepG2 [24] = assay: Cell cycle arrest in human HepG2 cells assessed as accumulation at S phase at 5 uM after 36 hrs by FACSan flow cytometry; type: functional; outline: as §2
HepG2 [25] = assay: Cell cycle arrest in human HepG2 cells assessed as accumulation at subG0 phase at 5 uM after 36 hrs by FACSan flow cytometry; type: functional; outline: as §2
HepG2 [26] = assay: Cell cycle arrest in human HepG2 cells assessed as accumulation at G1 phase at 25 uM after 36 hrs by FACSan flow cytometry; type: functional; outline: as §2
HeLa = assay: Growth inhibition of human HeLa cells after 72 hrs by MTT assay; type: functional, cell-based; outline: as §1

Q: Which IC50 (HepG2 [1]) does the source give for `COc1ccccc1-c1cc(=O)c2cc(C(C)C)ccc2o1` here?
A: The IC50 was 5.4 µM.

Q: For `CC(C)c1ccc2oc(-c3ccccc3)cc(=O)c2c1`, which IC50 (HepG2 [1]) is on record?
A: Its IC50 is 6.4 µM.

Q: Which IC50 (HepG2 [1]) does the source give for `O=c1cc(C2CCCC2)oc2c1ccc1ccccc12` here?
A: The IC50 was 6.1 µM.

Q: With `COc1cc(-c2cc(=O)c3cc(C(C)C)ccc3o2)cc(OC)c1OC` as the molecule, how does the IC50 (HepG2 [1]) read?
A: Its IC50 is 3.6 µM.

Q: With `COc1ccc(-c2cc(=O)c3cc(C(C)C)ccc3o2)cc1` as the molecule, how does the IC50 (HepG2 [1]) read?
A: The IC50 was 9.9 µM.

Q: With `CC(C)c1ccc2oc(C3CCCC3)cc(=O)c2c1` as the molecule, how does the IC50 (HepG2 [1]) read?
A: Its IC50 is 8.6 µM.

Q: For `CC(C)c1ccc2oc(C3CCCCC3)cc(=O)c2c1`, which IC50 (HepG2 [1]) is on record?
A: The IC50 was 18 µM.

Q: With `O=c1cc(C2CCCCC2)oc2ccc(Cl)cc12` as the molecule, how does the IC50 (HepG2 [1]) read?
A: The IC50 was 20 µM.

Q: With `CC(C)c1ccc2oc(-c3cccc([N+](=O)[O-])c3)cc(=O)c2c1` as the molecule, how does the IC50 (HepG2 [1]) read?
A: The IC50 was > 50 µM.

Q: With `COc1cc(OC)cc(-c2cc(=O)c3cc(Cl)ccc3o2)c1` as the molecule, how does the Activity (HepG2 [2]) read?
A: Its Activity is 34.54%.

Q: And the IC50 [3]?
A: The IC50 was 10.4 µM.

Q: What about the Activity (HepG2 [4]) of the same molecule?
A: The Activity was “Active”.

Q: And the IC50 (HepG2 [1])?
A: Its IC50 is 1.1 µM.

Q: What about the Activity (HepG2 [5]) of the same molecule?
A: The Activity was “Active”.

Q: What about the Activity (HepG2 [6]) of the same molecule?
A: Its Activity is “Active”.

Q: What about the Activity (HepG2 [7]) of the same molecule?
A: Its Activity is 13.32%.

Q: What about the Activity (HepG2 [8]) of the same molecule?
A: The Activity was “Active”.

Q: What about the Activity (HepG2 [9]) of the same molecule?
A: Its Activity is “Dose-dependent effect”.

Q: And the Activity (HepG2 [10])?
A: Its Activity is 9.32%.

Q: What about the Activity (HepG2 [11]) of the same molecule?
A: Its Activity is “Active”.

Q: And the Activity (HepG2 [12])?
A: The Activity was 5.69%.

Q: And the Activity (HepG2 [13])?
A: Its Activity is 41.67%.

Q: What about the IC50 (MCF7) of the same molecule?
A: Its IC50 is 7.4 µM.

Q: And the Activity (HepG2 [14])?
A: Its Activity is 13.47%.

Q: What about the Activity (HepG2 [15]) of the same molecule?
A: The Activity was 79.32%.

Q: And the Activity (HepG2 [16])?
A: The Activity was 55.83%.

Q: What about the IC50 [17] of the same molecule?
A: The IC50 was 12.9 µM.

Q: What about the Activity (HepG2 [18]) of the same molecule?
A: Its Activity is 16.47%.

Q: And the Activity (HepG2 [19])?
A: The Activity was 11.47%.

Q: What about the Activity (HepG2 [20]) of the same molecule?
A: Its Activity is 38.67%.

Q: What about the Activity (HepG2 [21]) of the same molecule?
A: Its Activity is “Active”.

Q: And the Activity (HepG2 [22])?
A: The Activity was 3.47%.

Q: And the Activity (HepG2 [23])?
A: Its Activity is 11.52%.

Q: What about the Activity (HepG2 [24]) of the same molecule?
A: The Activity was 20.32%.

Q: What about the Activity (HepG2 [25]) of the same molecule?
A: Its Activity is 21.54%.

Q: What about the Activity (HepG2 [26]) of the same molecule?
A: The Activity was 23.38%.

Q: What about the IC50 (HeLa) of the same molecule?
A: The IC50 was 3 µM.

Q: Which IC50 (HepG2 [1]) does the source give for `O=c1cc(C2CCCCC2)oc2c1ccc1ccccc12` here?
A: Its IC50 is 2.9 µM.

Q: Which IC50 (HepG2 [1]) does the source give for `COc1cccc(-c2cc(=O)c3cc(C(C)C)ccc3o2)c1` here?
A: Its IC50 is 2.1 µM.

Q: With `CC(C)c1ccc2oc(-c3ccc([N+](=O)[O-])cc3)cc(=O)c2c1` as the molecule, how does the IC50 (HepG2 [1]) read?
A: Its IC50 is > 50 µM.

Q: With `O=c1cc(C2CCCC2)oc2ccc(Cl)cc12` as the molecule, how does the IC50 (HepG2 [1]) read?
A: Its IC50 is 13.4 µM.
